Test results as given in ChEMBL document CHEMBL3865805, “Discovery and antiplatelet activity of a selective PI3Kβ inhibitor (MIPS-9922)” (Eur J Med Chem, 2016).
In brackets after ≈: the same amount, converted by molar mass. Activity calls are given as the source filed them. No cut-off for these calls is given here.

Columns and labels:
[1] = Apparent half life in Sprague-Dawley rat at 3 mg/kg, iv by LC-MS analysis; format: ADME, organism-based; settings: in vivo, read-out: t1/2(app)
Outline: (§1)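 Sprague Dawley rats, n=2 per route. Single dose: 3 mg/kg intravenous or 20 mg/kg oral. Plasma concentration followed over time. Half-life, volume of distribution, clearance, Tmax and oral bioavailability derived from the plasma concentration-time profiles.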

[2] = Aqueous solubility of compound in saline; format: physicochemical; settings: buffer
Mus musculus [3] = assay: Toxicity in C57BL/6 mouse model of electrolytic injury induced occlusive thrombus formation assessed as increase in tail bleeding time at 2.5 mg/kg, iv bolus administration; format: organism-based; settings: in vivo
Outline: (§2)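 Mouse tail bleeding assay after 2.5 mg/kg iv (n = 8) against vehicle, 0.01% DMSO (n = 8). Tail bleeding time recorded; blood loss quantified as absorbance of haemoglobin at 575 nm.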

albumin = albumin (Homo sapiens, UniProt P02768); assay: Protein binding to human serum albumin by HPLC analysis; format: ADME; settings: read-out: PB (converted)
[4] = Tmax in Sprague-Dawley rat at 20 mg/kg, po via gavage by LC-MS analysis; format: ADME, organism-based; settings: in vivo; outline: as §1
[5] = Intrinsic clearance in human liver microsomes at 1 uM after 60 mins in presence of NADPH by UPLC-MS analysis; format: ADME; settings: read-out: CLH
[6] = Plasma clearance in Sprague-Dawley rat at 3 mg/kg, iv by LC-MS analysis; format: ADME, organism-based; outline: as §1
[7] = target: T1, Phosphatidylinositol 4,5-bisphosphate 3-kinase catalytic subunit beta isoform (Homo sapiens, UniProt P42338); assay: Inhibition of PI3Kbeta in human washed platelets assessed as suppression of ADP-induced platelet aggregation at 0.5 uM preincubated for 5 mins followed by 5 to 10 uM ADP stimulation after 10 mins by light transmission aggregometric analysis
Outline: (§3)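 Washed human platelets in an aggregometer. Inhibitor at 0.5 µM. Aggregation induced by 5, 10 or 25 µM ADP; percent inhibition read.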

[8] = target: T1, Phosphatidylinositol 4,5-bisphosphate 3-kinase catalytic subunit beta isoform; assay: Inhibition of PI3Kbeta in human platelet-rich plasma assessed as suppression of ADP-induced platelet aggregation preincubated for 5 mins followed by ADP stimulation after 10 mins by light transmission aggregometric analysis
Outline: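 Human platelet-rich plasma stimulated with ADP; aggregation measured over a concentration range of inhibitor, and IC50 taken from the dose-response curve.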

[9] = Distribution constant, logD of compound at pH 7.4; format: physicochemical; settings: buffer
Mus musculus [10] = assay: Toxicity in C57BL/6 mouse model of electrolytic injury induced occlusive thrombus formation assessed as excessive blood loss at 2.5 mg/kg, iv bolus administration; format: organism-based; settings: in vivo; outline: as §2
[11] = target: T1, Phosphatidylinositol 4,5-bisphosphate 3-kinase catalytic subunit beta isoform; assay: Inhibition of PI3Kbeta in human washed platelets assessed as suppression of ADP-induced platelet aggregation at 0.5 uM preincubated for 5 mins followed by 25 uM ADP stimulation after 10 mins by light transmission aggregometric analysis; outline: as §3
[12] = target: T2, Proteinase-activated receptor 1 (Homo sapiens) (UniProt P25116); assay: Inhibition of PAR1 in human washed platelets assessed as suppression of TRAP-induced integrin alpha2bbeta3 activation preincubated for 5 mins followed by TRAP stimulation after 10 mins by OG-FNG-based FACS analysis
T2 sequence (whole entry): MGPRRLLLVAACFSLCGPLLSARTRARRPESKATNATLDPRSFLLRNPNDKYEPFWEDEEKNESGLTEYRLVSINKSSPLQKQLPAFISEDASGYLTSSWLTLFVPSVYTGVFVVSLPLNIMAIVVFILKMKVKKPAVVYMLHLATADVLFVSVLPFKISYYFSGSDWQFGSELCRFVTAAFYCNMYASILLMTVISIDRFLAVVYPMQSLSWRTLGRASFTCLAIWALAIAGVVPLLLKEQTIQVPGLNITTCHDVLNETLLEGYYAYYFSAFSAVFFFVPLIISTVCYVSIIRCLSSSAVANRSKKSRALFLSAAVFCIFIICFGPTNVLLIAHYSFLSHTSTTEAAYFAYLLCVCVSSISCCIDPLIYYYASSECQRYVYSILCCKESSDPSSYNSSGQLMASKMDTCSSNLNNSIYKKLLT
Outline: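 Washed human platelets stimulated with TRAP at 0.5–1 µM, chosen by donor response. αIIbβ3 activation read as Oregon-Green fibrinogen binding by flow cytometry. DMSO 0.25% control set as 100%. n = 4-7, mean ± SEM.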

[13] = Aqueous solubility of compound at pH 6.5 by turbidimetric solubility assay; format: physicochemical; settings: buffer
[14] = target: T1, Phosphatidylinositol 4,5-bisphosphate 3-kinase catalytic subunit beta isoform; assay: Inhibition of PI3Kbeta in human washed platelets assessed as suppression of ADP-induced integrin alpha2bbeta3 activation preincubated for 5 mins followed by ADP stimulation after 10 mins by OG-FNG-based FACS analysis
Outline: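 Washed human platelets stimulated with ADP (5 µM). Integrin αIIbβ3 activation read as Oregon-Green fibrinogen binding by flow cytometry. DMSO 0.25% control set as 100%. n = 3, mean ± SEM. t test against 0.001 µM drug.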

[15] = Stability in Sprague-Dawley rat plasma at […] after 4 hrs by UPLC-MS analysis; format: ADME, cell-free
[16] = target: T1, Phosphatidylinositol 4,5-bisphosphate 3-kinase catalytic subunit beta isoform; assay: Inhibition of PI3Kbeta in human washed platelets assessed as suppression of ADP-induced platelet aggregation preincubated for 5 mins followed by ADP stimulation after 10 mins by light transmission aggregometric analysis
Outline: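 Washed human platelets in a conventional aggregometer. Aggregation induced by ADP; IC50 taken from the dose-response curve.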

Rattus norvegicus = assay: Toxicity in Sprague-Dawley rat at 20 mg/kg, po administered via gavage or 3 mg/kg, iv; format: organism-based; settings: in vivo
[17] = Apparent oral bioavailability in Sprague-Dawley rat at 20 mg/kg administered via gavage by LC-MS analysis; format: ADME, organism-based; settings: in vivo, read-out: Fapp; outline: as §1
[18] = Aqueous solubility of compound at pH 2 by turbidimetric solubility assay; format: physicochemical; settings: buffer
Mus musculus [19] = assay: Antithrombosis activity in C57BL/6 mouse model of electrolytic injury induced occlusive thrombus formation assessed as prevention of arterial thrombi formation by measuring effect on carotid artery blood flow volume at 2.5 mg/kg, iv administered through bolus prior to electrolytic injury measured after 60 mins; format: functional, organism-based
Outline: (§4)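 Electrolytic injury to the mouse carotid artery; 2.5 mg/kg given iv in saline (n = 8) against saline control (n = 8). Carotid blood flow (ml/min per 100 g body weight) monitored after injury, and flow volume taken as area under the curve over the 60-min period; mean ± S.E.M.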

Platelet = assay: Antiplatelet activity against human washed platelets assessed as reduction in shear-induced stationary platelet adhesion to vWF matrix preincubated for 5 mins followed by blood perfusion after 4 mins; format: functional, cell-based
Outline: (§5)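 Human whole blood, anticoagulated, perfused over a vWf matrix at 1800 s^-1 for 4 min; stationary platelet adhesion scored. Vehicle DMSO 0.25% taken as 100%. Drug tested up to 5 µM. t test against 0.1 µM drug.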

[20] = Clearance in rat by LC-MS analysis relative to hepatic blood flow; format: ADME, Liver; settings: in vivo
[21] = Antiplatelet activity against human washed platelets assessed as shear-induced stationary platelet adhesion to vWF matrix at 1 to 5 uM preincubated for 5 mins followed by blood perfusion after 4 mins relative to control; format: functional; outline: as §5
[22] = Blood clearance in rat by LC-MS analysis; format: ADME, tissue-based; settings: whole blood
[23] = Drug excretion in iv dosed rat urine by LC-MS analysis; format: ADME, organism-based; settings: read-out: Drug excretion
Mus musculus [24] = assay: Antithrombosis activity in C57BL/6 mouse model of electrolytic injury induced occlusive thrombus formation assessed as prevention of arterial thrombi formation by measuring effect on rate of carotid artery blood flow at 2.5 mg/kg, iv administered through bolus prior to electrolytic injury; format: functional, organism-based; outline: as §4
[25] = Volume of distribution at steady state in Sprague-Dawley rat at 3 mg/kg, iv by LC-MS analysis; format: ADME, organism-based; settings: in vivo, read-out: Vdss; outline: as §1
[26] = Intrinsic clearance in rat liver microsomes at 1 uM after 60 mins in presence of NADPH by UPLC-MS analysis; format: ADME; settings: read-out: CLH
[27] = Distribution constant, logD of compound at pH 3; format: physicochemical; settings: buffer
[28] = Effect on platelet tethering in human washed platelets at 0.1 to 5 uM; format: ADME, cell-based
[29] = Effect on platelet translocation in human washed platelets at 0.1 to 5 uM; format: ADME, cell-based

T1 sequence (P42338 whole entry, looked up, canonical isoform): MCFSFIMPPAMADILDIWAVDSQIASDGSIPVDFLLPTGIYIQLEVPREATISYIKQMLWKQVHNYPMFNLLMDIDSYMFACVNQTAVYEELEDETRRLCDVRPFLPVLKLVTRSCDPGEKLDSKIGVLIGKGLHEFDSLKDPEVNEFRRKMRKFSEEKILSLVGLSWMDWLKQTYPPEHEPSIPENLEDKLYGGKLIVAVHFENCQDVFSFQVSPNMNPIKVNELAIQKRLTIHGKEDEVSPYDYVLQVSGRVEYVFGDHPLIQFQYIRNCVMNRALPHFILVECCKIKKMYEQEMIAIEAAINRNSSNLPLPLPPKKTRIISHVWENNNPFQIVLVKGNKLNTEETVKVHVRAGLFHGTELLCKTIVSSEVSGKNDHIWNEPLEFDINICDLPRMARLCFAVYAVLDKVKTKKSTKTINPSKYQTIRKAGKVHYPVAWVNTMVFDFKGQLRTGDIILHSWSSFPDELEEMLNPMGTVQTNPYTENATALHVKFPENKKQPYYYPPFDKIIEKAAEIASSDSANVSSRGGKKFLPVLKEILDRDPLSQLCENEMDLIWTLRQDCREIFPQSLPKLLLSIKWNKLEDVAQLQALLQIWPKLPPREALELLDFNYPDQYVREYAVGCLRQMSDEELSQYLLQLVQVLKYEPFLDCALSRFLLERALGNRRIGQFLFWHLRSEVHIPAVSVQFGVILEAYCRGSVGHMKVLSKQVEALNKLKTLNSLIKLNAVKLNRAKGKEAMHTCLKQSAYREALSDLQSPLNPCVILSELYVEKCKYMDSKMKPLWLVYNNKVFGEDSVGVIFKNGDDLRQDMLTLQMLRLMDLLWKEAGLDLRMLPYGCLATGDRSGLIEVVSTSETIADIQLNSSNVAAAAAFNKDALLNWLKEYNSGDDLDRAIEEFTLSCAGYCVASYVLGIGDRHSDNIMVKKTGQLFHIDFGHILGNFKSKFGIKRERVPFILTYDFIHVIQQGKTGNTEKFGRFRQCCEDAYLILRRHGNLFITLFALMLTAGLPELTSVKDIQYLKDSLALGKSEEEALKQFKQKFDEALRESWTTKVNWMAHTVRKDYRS
albumin, sequence (P02768 whole entry): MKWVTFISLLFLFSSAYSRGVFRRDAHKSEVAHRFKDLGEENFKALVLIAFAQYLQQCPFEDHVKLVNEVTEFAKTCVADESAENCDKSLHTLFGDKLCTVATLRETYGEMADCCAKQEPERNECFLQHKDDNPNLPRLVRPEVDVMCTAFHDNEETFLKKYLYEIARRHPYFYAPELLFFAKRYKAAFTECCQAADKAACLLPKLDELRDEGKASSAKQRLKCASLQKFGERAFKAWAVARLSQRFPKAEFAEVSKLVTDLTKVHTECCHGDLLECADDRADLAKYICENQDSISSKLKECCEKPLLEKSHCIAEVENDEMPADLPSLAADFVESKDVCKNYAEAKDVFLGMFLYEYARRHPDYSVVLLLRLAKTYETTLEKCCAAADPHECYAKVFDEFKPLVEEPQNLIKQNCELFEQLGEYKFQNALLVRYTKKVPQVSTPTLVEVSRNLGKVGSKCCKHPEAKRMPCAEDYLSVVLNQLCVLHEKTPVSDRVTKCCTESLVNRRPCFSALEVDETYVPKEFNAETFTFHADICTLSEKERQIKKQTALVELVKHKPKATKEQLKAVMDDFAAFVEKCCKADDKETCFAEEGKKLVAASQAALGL

## N[C@@H](Cc1ccccc1)C(=O)N1CCN(c2nc(N3CCOCC3)nc(-n3c(C(F)F)nc4ccccc43)n2)CC1
[1]
  half-life: 168 to 180 min
[2]
  solubility: Soluble
Mus musculus [3]
  Activity: Non-Toxic
albumin
  fraction unbound: 0.03
[4]
  Tmax: 1 to 4 h
[5]
  microsomal CLint at 1 µM: 22 µL/min/mg
[6]
  clearance: 67 mL/min/kg
[7]
  inhibition: Active
[8]
  inhibition: Dose-dependent effect
[9]
  logD: 3.7
Mus musculus [10]
  Activity: Non-Toxic
[11]
  inhibition: 15%
[12]
  inhibition: Dose-dependent effect
[13]
  solubility kinetic: 6.3 to 12.5 µg/mL (≈ 11.2 to 22.2 µM)
[14]
  inhibition: Dose-dependent effect
[15]
  Stability: Stable
[16]
  inhibition: Dose-dependent effect
Rattus norvegicus
  Activity: Non-Toxic
[17]
  bioavailability: 26%
[18]
  solubility kinetic: > 100 µg/mL
Mus musculus [19]
  Activity: Active
Platelet
  inhibition: Dose-dependent effect
[20]
  CL: 60%
[21]
  inhibition (INH): <=60%
[22]
  clearance: 39 mL/min/kg
[23]
  dose excreted: < 0.1%
Mus musculus [24]
  Activity: Active
[25]
  Vd: 8.6 L/kg
[26]
  microsomal CLint at 1 µM: 43 µL/min/mg
[27]
  logD: 3
[28]
  Activity: Non-Toxic
[29]
  Activity: Non-Toxic
